How the values were obtained:
Hepatitis C virus [1] = assay: Antiviral activity against HCV 1b con1 in dual-reporter HCV replicon Huh7 cells by measuring hRLuc reporter activity after 72 hrs; assay type: functional, organism-based, Hepacivirus hominis; conditions: genotype 1b con1, Huh-7, 72 h
In short: (§1)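 Replicon cells seeded at 2 x 10^4/well in DMEM without selection antibiotics. Eight threefold serial compound dilutions added, final 320 to 0.1 µM (IFN 10 to 0.003 IU/ml). After 3 days at 37°C, medium removed and hRLuc activity read with a dual-luciferase reporter kit. Percent inhibition was taken relative to compound-free control and EC50 derived.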

[2] = Cytotoxicity against dual-reporter HCV replicon Huh7 cells by measuring FLuc reporter activity after 72 hrs; assay type: cell-based, Huh-7; conditions: human
In short: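 DDR cells carry a nuclear FLuc reporter. They were seeded at 2 x 10^4/well without selection antibiotics and given eight threefold compound dilutions, final 320 to 0.1 µM. After 3 days, medium was removed and FLuc read with a dual-luciferase kit. Percent inhibition was calculated versus compound-free control.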

[3] = Cytotoxicity against dual-reporter HCV replicon Huh7 cells by measuring XTT end points after 72 hrs; assay type: cell-based, Huh-7; conditions: human
In short: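 Cells were seeded at 2 x 10^4/well without selection antibiotics and exposed to eight threefold dilutions, final 320 to 0.1 µM, for 3 days. XTT (final 200 µg/ml) and phenazine methosulfate (final 1 mM) were then added. After 4 h, formazan was read at 450 nm against a 650 nm reference, and percent inhibition calculated versus control.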

[4] = Selectivity index, CC50 for dual-reporter HCV replicon Huh7 cells to EC50 against HCV 1 in dual-reporter HCV replicon Huh7 cells; assay type: functional, Huh-7
In short: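 Dual-reporter replicon cells: hRLuc from the replicon, FLuc in the nucleus. Seeded at 2 x 10^4/well without selection antibiotics, then eight threefold compound dilutions (final 320 to 0.1 µM). After 3 days, XTT/PMS for 4 h read at 450/650 nm, then FLuc and hRLuc luminescence. Percent inhibition calculated from the luciferase and XTT signals. Index = CC50/EC50.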

[5] = biological target: RNA-directed RNA polymerase (Hepacivirus hominis, UniProt O39930); assay: Inhibition of recombinant HCV 1b BK NS5B polymerase by primer/template-directed transcription assay; parameters: species or system Hepatitis C virus subtype 1b
Chain of RNA-directed RNA polymerase (O39930 whole entry): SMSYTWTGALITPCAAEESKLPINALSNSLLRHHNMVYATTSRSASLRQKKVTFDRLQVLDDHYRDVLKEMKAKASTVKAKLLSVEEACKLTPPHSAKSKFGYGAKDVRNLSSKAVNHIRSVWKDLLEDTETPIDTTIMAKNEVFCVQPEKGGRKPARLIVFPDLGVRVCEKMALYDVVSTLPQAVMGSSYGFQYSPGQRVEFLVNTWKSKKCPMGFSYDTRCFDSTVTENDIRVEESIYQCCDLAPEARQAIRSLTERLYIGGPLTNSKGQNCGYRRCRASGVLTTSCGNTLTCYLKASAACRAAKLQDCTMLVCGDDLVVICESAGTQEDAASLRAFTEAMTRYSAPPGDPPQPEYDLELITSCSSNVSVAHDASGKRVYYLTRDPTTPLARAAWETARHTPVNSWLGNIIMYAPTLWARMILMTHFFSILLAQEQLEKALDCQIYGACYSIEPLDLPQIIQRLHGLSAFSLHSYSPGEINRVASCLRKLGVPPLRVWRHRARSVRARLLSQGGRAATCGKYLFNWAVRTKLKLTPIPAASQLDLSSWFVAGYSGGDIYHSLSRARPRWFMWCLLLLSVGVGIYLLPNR
In short: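 Recombinant genotype 1b (strain BK) NS5B with biotin-dG12 primer (5 pmol) and poly(rC)300 template (0.5 pmol). Enzyme-started, 30 min at 30°C, EDTA stop, DEAE filter capture, scintillation counting. Final DMSO 1%. IC50 fitted from triplicate cpm.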

Hepatitis C virus [6] = assay: Antiviral activity against HCV 1b con1 in dicistronic reporter selectable HCV replicon Huh7 cells assessed as inhibition of HCV RNA after 72 hrs by RT-PCR; assay type: functional, organism-based, Hepacivirus hominis; conditions: genotype 1b con1, Huh-7, 72 h
In short: (§2)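 Cells were then PBS-washed and total RNA extracted. HCV RNA and GAPDH mRNA were quantified by TaqMan RT-PCR against standard curves, and HCV was normalized to GAPDH at each concentration. Percent inhibition was computed versus DMSO-treated wells, giving EC50. Reactions were also run without reverse transcriptase.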

Hepatitis C virus [7] = assay: Antiviral activity against HCV 1b con1 in HCV 1b in dicistronic reporter selectable HCV replicon Huh7 cells by measuring hRLuc reporter activity after 72 hrs; assay type: functional, organism-based, Hepacivirus hominis; conditions: genotype 1b con1, Huh-7, 72 h; in short: as §1
Hepatitis C virus [8] = assay: Antiviral activity against HCV 1b con1 in dual-reporter HCV replicon Huh7 cells assessed as inhibition of HCV RNA after 72 hrs by RT-PCR; assay type: functional, organism-based, Hepacivirus hominis; conditions: genotype 1b con1, Huh-7, 72 h; in short: as §2

| EC50 (Hepatitis C virus [1]) [µM] | IC50 [5] [µM] | EC50 (Hepatitis C virus [6]) [µM] | EC50 (Hepatitis C virus [7]) [µM] | EC50 (Hepatitis C virus [8]) [µM] | SMILES | CC50 at 72 h [2] [µM] | CC50 at 72 h [3] [µM] | Selectivity index [4] |
| --- | --- | --- | --- | --- | --- | --- | --- | --- |
| 115 |  |  |  |  | Cc1cc(SC2=C(O)OC(CCc3ccc(O)cc3)(C3CCCC3)CC2=O)c(C(C)(C)C)cc1N (stereo unspecified) | 116 | 242 | 0.9 |
| 1.7 | 0.014 | 2.4 | 3.3 | 3.2 | COc1cc(OC)c(CCC2(C3CCCC3)CC(O)=C(Sc3nc4nc(C)cc(C)n4n3)C(=O)O2)cc1Cl (stereo unspecified) | > 320 | > 320 | >188.2 |

| SMILES | EC50 (Hepatitis C virus [1]) [µM] | IC50 [5] [µM] | EC50 (Hepatitis C virus [6]) [µM] | EC50 (Hepatitis C virus [7]) [µM] | EC50 (Hepatitis C virus [8]) [µM] | CC50 at 72 h [2] [µM] | CC50 at 72 h [3] [µM] | Selectivity index [4] |
| --- | --- | --- | --- | --- | --- | --- | --- | --- |
| OC[C@H]1O[C@@H](n2cnc3cc(Cl)c(Cl)cc32)[C@H](O)[C@@H]1O [DICHLORORIBOBENZIMIDAZOLE] | 34.1 |  |  |  |  | 60.7 | 40.4 | 0.7 |

Source: ChEMBL document CHEMBL1142138, “Development of a novel dicistronic reporter-selectable hepatitis C virus replicon suitable for high-throughput inhibitor screening” (Antimicrob Agents Chemother, 2007)
